Screening results from PubChem.
MPTP inh: mitochondrial permeability transition pore inhibitors, primary screen, biochemical, isolated mouse mitochondria, absorbance. Ca2+ swelling absorbance, 30 min. inhibition, % at 10 µM. 1.4% of 360,000 active. AID 602449, 2012;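 active = inhibition of 50% or more, scaled per plate between neutral and stimulator controls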
UPR XBP1 act: activators of adaptive XBP1 UPR arm, primary screen, cell-based, CHO-XBP1 luciferase reporter, luminescence, uHTS; IRE1-XBP1 UPR activation; percent of tunicamycin response, DMSO as zero; activation, % at 20 µM; 0.33% of 330,000 active; AID 463104, 2010;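 active = versus positive control, 20 µM dose yields 30% or more activation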
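Test system: CHO-XBP1 luciferase reporter cells | Buffer or medium: Serum-containing F12 medium, 10% FBS | Schedule: 6 h compound exposure at 37 °C, 5% CO2 | Detection: Steady-Glo luciferase glow luminescence, 10 min after reagent addition | Read-out basis: Activation, % of tunicamycin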
CHOP inhibitor: inhibitors of CHOP promoter induction, primary screen, cell-based, unfolded protein response, luciferase reporter; CHO-K1 CHOP-promoter luciferase, tunicamycin-induced, 15-18 h; inhibition, % at 10 µM; 3.8% of 220,000 active;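 active = compounds that reduced the stress-induced luciferase reporter signal by more than about 70% of percent inhibition, limit read from the data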
NR3A LBD binder: binders of NR3A ligand-binding domain, primary screen, biophysical, differential scanning fluorimetry, uHTS; 2.5% of 340,000 active; AID 1259313, 2017; Tm shift relative to glycine control, % at 25 µM; NR3A LBD differential scanning fluorimetry, Tm shift; 0% = protein alone, 100% = glycine-bound protein; Glutamate receptor ionotropic, NMDA 3A (GRIN3A) ligand-binding domain;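 active = melting temperature shift of at least 10% of the positive control shift, at one fixed dose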
UPR CHOP act: activators of apoptotic CHOP UPR arm, primary screen, cell-based, CHO-CHOP luciferase reporter, luminescence, uHTS | 0.34% of 330,000 active | activation, % at 10 µM | UPR activation; percent of tunicamycin response over DMSO baseline;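 active = at 10 µM dose, activation of 40% or more, normalized to positive control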
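System: CHO CHOP reporter cells. Amount: 500 cells per well. Buffer or medium: F12 medium, 10% FBS. Compound dosing: one dose, 10 µM in 0.5% DMSO. Incubation: 6 h compound exposure at 37 °C after overnight seeding. Technique: Steady-Glo luciferase luminescence. Benchmarks: tunicamycin and DMSO controls.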
aDG glyco act: activators of alpha-DG glycosylation, primary screen, uHTS, Pro5-aDG cells, AlphaScreen; alpha-DG glycosylation AlphaScreen (IIH6); 0% Pro5, 100% B10-LARGE cell signal; activation, % at 10 µM; 0.22% of 360,000 active;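 active = activation of at least 8% versus controls, or a plate z-score of at least 8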;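 also: Pro5 are CHO cells carrying HIG-tagged alpha-DG that lacks glycosylation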
Hits are given with their value; i = inactive; nt = not tested or not shown; ! = not active in a repeat. Most compounds without a hit are left out; they make up all but 5.6% or so of the library.

SMILES	MPTP inh	UPR XBP1 act	CHOP inhibitor	NR3A LBD binder	UPR CHOP act	aDG glyco act
Clc1ccccc1OCc1nc(-c2ccccn2)no1	i	i	i	11	i	i
CCOC(=O)c1c(NC(=O)CN2CCCCC2)sc(CN(C)C)c1-c1ccccc1	i	i	i	i	i	i
CCOC(=O)c1ccc(NC(=O)Cn2c(-c3nonc3N)nc3ccccc32)cc1	i	i	i	i	i	i
NC(=O)c1c(NC(=O)Cn2cnc([N+](=O)[O-])n2)sc2c1CCCC2	i	i	i	i	i	i
Cc1cc(OCC(=O)Nc2cc(-c3nn4c(C)nnc4s3)ccc2C)ccc1Cl	i	i	95	i	i	i
COc1ccc(OC)c(NC(=O)c2nnn(Cc3ccc(Br)cc3F)c2N)c1	i	i	88	i	i	i
O=C(/C=C/c1ccco1)NC(=S)Nc1cc(-c2nc3ccccc3s2)ccc1Cl	i	nt	i	18	nt	i
O=C(N/N=C/c1ccc(O)cc1)c1cc(-c2ccc3c(c2)OCO3)n[nH]1	i	i	i	28	i	i
CCOC(=O)c1c(NC(=S)NC(=O)c2ccc(Cn3cc(Cl)cn3)o2)sc2c1CCC(C)C2 (stereo not given)	i	i	77	i	i	i
Cc1cccc(C)c1NC(=O)C1(N(Cc2ccco2)C(=O)CC2NC(=O)NC2=O)CCCCC1 (stereo not given)	i	i	77	i	i	i
CC(C)(C)c1ccc(-c2n[nH]c(=S)n2Cc2ccccc2)cc1	i	i	nt	i	i	i
COc1ccc(N(C)C(=O)C2CCCN2S(=O)(=O)c2cccc3nsnc23)cc1 (stereo not given)	i	i	nt	i	i	i
Fc1ccc(C(c2ccc(F)cc2)N2CCN(C/C=C/c3ccccc3)CC2)cc1	i	i	84!	i	i	i
COc1ccc(S(=O)(=O)NNc2nc(C)cc(C)n2)cc1Br	i	i	nt	i	i	i
O=C(N/N=C/c1ccc(Cl)cc1)c1n[nH]c2c1CCCC2	i	i	i	i	i	i
CNC(=O)c1c(NC(=O)c2ccco2)sc2c1CCCC2	i	i	nt	i	i	i
NC(=O)N/N=C/c1ccc(-c2cccc(C(F)(F)F)c2)o1	i	i	i	i	i	i
Fc1ccc(N=c2ssnc2Cl)c(F)c1	i	i	82	i	i	i
Nc1ccccc1SC1CC(=O)N(c2ccccc2Cl)C1=O (stereo not given)	i	i	i	i	i	i
C/C(=N/Nc1ccnc2cc(Cl)ccc12)c1ccc(O)cc1	i	i	nt	14	i	i
O=[N+]([O-])c1ccc(C=NNc2ccccc2)cc1	i	nt	nt	34	nt	i
O=C(CCCCC(=O)NNC(=O)COc1ccccc1)NNC(=O)COc1ccccc1	i	i	nt	i	i	i
C=CC[n+]1c(-c2ccc(C)cc2)csc1Nc1ccc(NC(C)=O)cc1	i	nt	84.9	i	nt	i
O=C(Nc1ccc(S(=O)(=O)N2CCOCC2)cc1)c1ccc(S(=O)(=O)N2CCOCC2)cc1	i	i	nt	i	i	i
Cc1ccc(-c2csc3ncn(-n4c(C)ccc4C)c(=O)c23)o1	i	i	79	i	i	i
SMILES	MPTP inh	UPR XBP1 act	CHOP inhibitor	NR3A LBD binder	UPR CHOP act	aDG glyco act
CC(=O)O[C@]1(C(C)=O)CC[C@H]2[C@@H]3C=CC4=CC(=O)C=C[C@]4(C)[C@H]3CC[C@@]21C	i	i	nt	i	i	i
O=C(NNS(=O)(=O)c1ccc([N+](=O)[O-])cc1)c1ccncc1	i	i	nt	i	i	i
CC(C)(C)Sc1ccc([N+](=O)[O-])cc1C(=O)Nc1ccncc1	i	i	i	i	i	i
Cc1c(C(=O)NCCSCc2ccc(Cl)cc2Cl)cccc1[N+](=O)[O-]	i	i	72	i	i	i
COc1cc(-c2nnc(-c3cc(OC)c(OC)c(OC)c3)o2)cc(OC)c1OC	i	i	i	i	i	i
CC(=O)Nc1ccc2nc(NC(=O)COc3ccccc3)sc2c1	i	i	i	i	i	i
COc1ccc(NC(=O)c2ccc(NC(=O)CN3CCN(c4ccc(O)cc4)CC3)cc2)cc1	i	nt	nt	17	nt	i
Cc1cc(C)nc(NC(=NCCc2c[nH]c3ccccc23)NC(=O)Nc2ccc(Cl)c(Cl)c2)n1	i	i	i	27.4	i	i
